Assay results published in PubChem BioAssay AID686992 (Broad Institute, 2013).
Hit rate of the full screen: of about 260,000 compounds, about 960 (0.37%) were called active. Only a selection was taken, and actives are over-represented in it overall. A number with no mark means an inactive call.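 How the source made its calls: active means mean E-selectin-positive cell signal at least 10% of the positive control, reached in at least 60% of replicates, without over 20% cell loss; inconclusive means no rule given, readout overlaps actives, possibly toxicity-flagged; inactive means the rest, including those meeting only one limit.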

Biological target: E-selectin (Homo sapiens) (UniProt P16581)
Sequence (P16581 whole entry, looked up): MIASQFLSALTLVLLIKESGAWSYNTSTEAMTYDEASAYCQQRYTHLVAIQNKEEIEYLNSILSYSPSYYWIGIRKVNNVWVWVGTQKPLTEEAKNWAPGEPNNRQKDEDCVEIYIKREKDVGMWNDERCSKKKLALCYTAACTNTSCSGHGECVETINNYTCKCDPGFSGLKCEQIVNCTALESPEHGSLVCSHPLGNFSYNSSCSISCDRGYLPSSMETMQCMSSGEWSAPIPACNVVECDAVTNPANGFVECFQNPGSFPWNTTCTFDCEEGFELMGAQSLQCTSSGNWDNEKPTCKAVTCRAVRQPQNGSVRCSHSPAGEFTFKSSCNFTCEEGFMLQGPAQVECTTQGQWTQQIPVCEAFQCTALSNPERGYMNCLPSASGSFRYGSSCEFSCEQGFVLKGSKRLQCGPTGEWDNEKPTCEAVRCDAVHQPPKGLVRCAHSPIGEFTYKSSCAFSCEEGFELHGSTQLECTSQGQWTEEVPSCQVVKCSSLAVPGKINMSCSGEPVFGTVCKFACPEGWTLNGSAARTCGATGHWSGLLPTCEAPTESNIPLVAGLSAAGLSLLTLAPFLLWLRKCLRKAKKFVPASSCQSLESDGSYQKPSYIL
Assay: inducers of endothelial E-selectin expression – imaging, HUVEC, immunofluorescence imaging, single point, primary screen (AID 686992);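 further: signal is the percent of cells scored E-selectin positive by PE staining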
Conditions: at 7.58 µM, active compounds read high, normalized: neutral wells 0, TNF-alpha wells 100
Summary of the method: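 material = human umbilical vein endothelial cells (HUVEC), E-selectin induction | quantity = 3,000 cells/well | medium = EGM-2 growth medium on 0.1% gelatin-coated wells | technique = immunofluorescence imaging | read-out basis = % PE-positive cells | control set = TNF-alpha positive control, DMSO neutral control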

Compound | activation
C[C@@H]1CN([C@H](C)CO)C(=O)c2cc(NC(=O)Nc3ccc4c(c3)OCO4)ccc2O[C@@H]1CN(C)Cc1ccc(C(F)(F)F)cc1 | 0.0795%
C[C@H]1CN([C@@H](C)CO)C(=O)Cc2cc(NC(=O)Cc3cn(C)c4ccccc34)ccc2O[C@@H]1CN(C)Cc1ccccc1 | 0.509%
COc1ccc2c(c1)c(=Cc1ccc(N(C)C)cc1)c1cc(-c3ccccc3)[n+](C)n12 | 197% (active)
COc1ccc(C2/C=C\CN(CC(C)C)CC(=O)N2Cc2ccc(F)cc2)cc1 (configuration not stated) | -0.215%
CO[C@H]1CN(C)C(=O)c2cc(NC(=O)C3CCOCC3)ccc2OC[C@@H](C)N(Cc2cccnc2)C[C@@H]1C | -0.0535%
C[C@@H]1CN([C@@H](C)CO)C(=O)c2cc(-c3ccccc3F)cnc2O[C@@H]1CN(C)Cc1cccc(F)c1 | -0.0955%
O=C(c1ccccc1)N1C[C@@H]2[C@H](c3ccccc31)[C@@H](CO)N2Cc1cc(F)ccc1F | 0.162%
COc1ccc(CN(C)C[C@H]2Oc3ccc(NC(=O)Cn4cnnn4)cc3CC(=O)N([C@@H](C)CO)C[C@@H]2C)cc1 | 52.1% (active)
COC(=O)C[C@@H]1CC[C@@H]2[C@H](COc3ccc(NC(=O)c4cccc(F)c4)cc3C(=O)N2C)O1 | 0.16%
C[C@@H]1CN([C@H](C)CO)C(=O)c2cccc(NC(=O)Nc3ccccc3)c2O[C@@H]1CN(C)C(=O)NC1CCCCC1 | 0.168%
COC(=O)C[C@@H]1CC[C@@H]2[C@@H](COc3ccc(NC(=O)C4CCOCC4)cc3C(=O)N2C)O1 | 0.061%
COc1ccc(Sc2ccc(NC(=O)c3cccc(Cl)c3)cc2C#N)cc1 | 2.08%
COC(=O)C[C@H]1CC[C@H]2[C@@H](COc3ccc(NC(=O)C4CC4)cc3C(=O)N2C)O1 | 84.9% (active)
COc1ccc2sc(-c3ccc(N(C)C)cc3)c(-c3ccc4cc[nH]c4c3)c2c1 | 0.675%
N#C[C@@H]1[C@@H](c2ccc(-c3ccccc3F)cc2)[C@@H](CO)N1C(=O)c1ccccn1 | 0.692%
Cc1nc(CN(C)C(=O)CC2C(=O)NCCN2Cc2ccc(F)cc2)cs1 (configuration not stated) | -0.598%
Cc1nc(N2CCN(c3ccccn3)CC2)c2c(C)c(C(=O)Nc3ccc(F)cc3)sc2n1 | 86% (active)
COc1ccc(-c2nn(-c3ccccc3)cc2/C=N/Nc2ccccn2)cc1OC | -1.26%
COc1ccc(NC(=O)N(C)C[C@@H]2Oc3c(NS(=O)(=O)c4cn(C)cn4)cccc3C(=O)N([C@H](C)CO)C[C@@H]2C)cc1 | -11.1%
COC(=O)C[C@H]1CC[C@@H](NC(=O)c2ccccc2)[C@@H](CO)O1 | -0.322%
CCCCNC(=O)c1ccccc1NC(=O)C1=C(C)OCCS1 | 0.108%
CCc1ccc(N2CC(C(=O)Nc3ccc(S(=O)(=O)Nc4nccs4)cc3)CC2=O)cc1 (configuration not stated) | 0.004%
